Test results as given in ChEMBL document CHEMBL4270565, “Design, synthesis and antimicrobial evaluation of propylene-tethered ciprofloxacin-isatin hybrids” (Eur J Med Chem, 2018).

Experiments:
Klebsiella pneumoniae [1] = experiment: Antibacterial activity against extended-spectrum beta-lactamase harboring Klebsiella pneumoniae ATCC 700603 after 18 to 24 hrs by two-fold serial dilution method; type: functional
Procedure, shortened: (§1)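 Agar two-fold serial dilution in Mueller-Hinton agar. Strains came from the Chinese Center for Disease Control and Prevention. Compounds were dissolved in 0.1 N NaOH and water, then diluted in melted agar to final levels stepping down from 128. Plates were inoculated with bacterial cfu and incubated at 35 C for 18–24 h. MIC is the lowest concentration giving 90% growth inhibition.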

Escherichia coli [2] = experiment: Antibacterial activity against extended-spectrum beta-lactamase harboring Escherichia coli ATCC 35218 after 18 to 24 hrs by two-fold serial dilution method; type: functional; procedure, shortened: as §1
Enterococcus faecalis [3] = experiment: Antibacterial activity against Enterococcus faecalis ATCC 29212 after 18 to 24 hrs by two-fold serial dilution method; type: functional
Procedure, shortened: (§2)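 Agar two-fold dilution MIC. Compounds were dissolved in 0.1 N NaOH and water, then serially diluted in melted Mueller-Hinton agar, with top concentrations starting at 128. Plates were inoculated at about 10 cfu and incubated at 35 °C for 18–24 h. MIC was taken as the lowest concentration giving 90% inhibition of growth.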

[4] = test system: Mycobacterium tuberculosis; experiment: Antimycobacterial activity against Mycobacterium tuberculosis H37Rv after 7 days; type: functional; conditions: 168 h
Procedure, shortened: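 Rapid direct susceptibility test in 48-well plates. Two-fold dilutions of compound from DMSO stocks were mixed with an equal volume of bacterial suspension. Medium-only wells served as growth controls and water-only wells as no-growth controls. Plates were sealed and held at 37 C in a humid box, and controls were checked at 3 days. MIC (90% growth inhibition) was read visually by high-magnification observation of the cells and re-read at 7 days.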

[5] = Cytotoxicity against African green monkey Vero cells assessed as reduction in cell viability after 72 hrs by MTT assay; type: cell-based; conditions: chlorocebus sabaeus
Procedure, shortened: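 VERO cells were kept in MEM with Earle's salts and 10% FBS at 37 °C, 5% CO2. They were seeded in 96-well plates and allowed to recover for 24 h. Cells were then exposed to compounds in DMSO over a series from 1000 down to 4 for 72 h. Viability was read by MTT, and CC50 was calculated by Bliss analysis.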

Morganella morganii = experiment: Antibacterial activity against Morganella morganii ATCC 25830 after 18 to 24 hrs by two-fold serial dilution method; type: functional; procedure, shortened: as §2
Enterococcus faecium [6] = experiment: Antibacterial activity against Enterococcus faecium ATCC 700221 after 18 to 24 hrs by two-fold serial dilution method; type: functional; procedure, shortened: as §2
Enterococcus faecalis [7] = experiment: Antibacterial activity against Enterococcus faecalis ATCC 51299 after 18 to 24 hrs by two-fold serial dilution method; type: functional; procedure, shortened: as §2
Pseudomonas aeruginosa = experiment: Antibacterial activity against Pseudomonas aeruginosa ATCC 27853 after 18 to 24 hrs by two-fold serial dilution method; type: functional; procedure, shortened: as §2
Enterococcus faecium [8] = experiment: Antibacterial activity against Enterococcus faecium 13-7 after 18 to 24 hrs by two-fold serial dilution method; type: functional; procedure, shortened: as §2
[9] = test system: Staphylococcus epidermidis; experiment: Antibacterial activity against methicillin-sensitive Staphylococcus epidermidis ATCC 12228 after 18 to 24 hrs by two-fold serial dilution method; type: functional; procedure, shortened: as §2
Klebsiella aerogenes = experiment: Antibacterial activity against Enterobacter aerogenes ATCC 13048 after 18 to 24 hrs by two-fold serial dilution method; type: functional; procedure, shortened: as §2
Proteus vulgaris = experiment: Antibacterial activity against Proteus vulgaris ATCC 29905 after 18 to 24 hrs by two-fold serial dilution method; type: functional; procedure, shortened: as §2
[10] = test system: Staphylococcus epidermidis; experiment: Antibacterial activity against methicillin-resistant Staphylococcus epidermidis 13-3 after 18 to 24 hrs by two-fold serial dilution method; type: functional; procedure, shortened: as §1
Klebsiella pneumoniae [11] = experiment: Antibacterial activity against extended-spectrum beta-lactamase deficient Klebsiella pneumoniae 15-2 after 18 to 24 hrs by two-fold serial dilution method; type: functional; procedure, shortened: as §2
Proteus mirabilis = experiment: Antibacterial activity against Proteus mirabilis 13-1 after 18 to 24 hrs by two-fold serial dilution method; type: functional; procedure, shortened: as §2
Staphylococcus aureus [12] = experiment: Antibacterial activity against methicillin-resistant Staphylococcus aureus ATCC 33591 after 18 to 24 hrs by two-fold serial dilution method; type: functional; procedure, shortened: as §1
Enterobacter cloacae = experiment: Antibacterial activity against Enterobacter cloacae ATCC 43560 after 18 to 24 hrs by two-fold serial dilution method; type: functional
[13] = test system: Stenotrophomonas maltophilia; experiment: Antibacterial activity against Stenotrophomonas maltophilia ATCC 13636 after 18 to 24 hrs by two-fold serial dilution method; type: functional; procedure, shortened: as §2
Citrobacter freundii = experiment: Antibacterial activity against extended-spectrum beta-lactamase harboring Citrobacter freundii ATCC 43864 after 18 to 24 hrs by two-fold serial dilution method; type: functional; procedure, shortened: as §1
[14] = test system: Acinetobacter calcoaceticus; experiment: Antibacterial activity against Acinetobacter calcoaceticus ATCC 19606 after 18 to 24 hrs by two-fold serial dilution method; type: functional; procedure, shortened: as §2
Staphylococcus aureus [15] = experiment: Antibacterial activity against methicillin-sensitive Staphylococcus aureus ATCC 29213 after 18 to 24 hrs by two-fold serial dilution method; type: functional; procedure, shortened: as §1
Serratia marcescens = experiment: Antibacterial activity against Serratia marcescens ATCC 21074 after 18 to 24 hrs by two-fold serial dilution method; type: functional; procedure, shortened: as §2
Escherichia coli [16] = experiment: Antibacterial activity against extended-spectrum beta-lactamase deficient Escherichia coli ATCC 25922 after 18 to 24 hrs by two-fold serial dilution method; type: functional; procedure, shortened: as §2
Providencia rettgeri = experiment: Antibacterial activity against Providencia rettgeri ATCC 31052 after 18 to 24 hrs by two-fold serial dilution method; type: functional; procedure, shortened: as §2

CO/N=C1\C(=O)N(CCCN2CCN(c3cc4c(cc3F)c(=O)c(C(=O)OCCCN3C(=O)/C(=N/OC)c5ccccc53)cn4C3CC3)CC2)c2ccccc21
128 µg/mL: MIC90 (Morganella morganii) | MIC90 (Enterococcus faecium [6]) | MIC90 (Enterococcus faecalis [7]) | MIC90 [10] | MIC90 [13] | MIC90 [14] | MIC90 (Staphylococcus aureus [15])
> 128 µg/mL: MIC90 (Enterococcus faecium [8]) | MIC90 (Staphylococcus aureus [12])
12.5 µg/mL: MIC90 [4]
32 µg/mL: MIC90 [9] | MIC90 (Proteus vulgaris) | MIC90 (Klebsiella pneumoniae [11]) | MIC90 (Enterobacter cloacae)
4 µg/mL: MIC90 (Escherichia coli [2]) | MIC90 (Escherichia coli [16])
64 µg/mL: MIC90 (Klebsiella pneumoniae [1]) | MIC90 (Enterococcus faecalis [3]) | CC50 at 72 h [5] | MIC90 (Pseudomonas aeruginosa) | MIC90 (Klebsiella aerogenes) | MIC90 (Proteus mirabilis) | MIC90 (Citrobacter freundii) | MIC90 (Serratia marcescens) | MIC90 (Providencia rettgeri)

CCO/N=C1\C(=O)N(CCCN2CCN(c3cc4c(cc3F)c(=O)c(C(=O)OCCCN3C(=O)/C(=N/OCC)c5ccccc53)cn4C3CC3)CC2)c2ccccc21
64 µg/mL: MIC90 (Klebsiella pneumoniae [1]) | MIC90 (Enterococcus faecalis [3]) | MIC90 (Morganella morganii) | MIC90 (Pseudomonas aeruginosa) | MIC90 [9] | MIC90 (Klebsiella aerogenes) | MIC90 (Klebsiella pneumoniae [11]) | MIC90 (Proteus mirabilis) | MIC90 (Enterobacter cloacae)
8 µg/mL: MIC90 (Escherichia coli [16])
25 µg/mL: MIC90 [4]
128 µg/mL: MIC90 (Proteus vulgaris) | MIC90 [10] | MIC90 (Citrobacter freundii) | MIC90 (Staphylococcus aureus [15]) | MIC90 (Providencia rettgeri)
32 µg/mL: MIC90 (Escherichia coli [2]) | CC50 at 72 h [5]
> 128 µg/mL: MIC90 (Enterococcus faecium [6]) | MIC90 (Enterococcus faecalis [7]) | MIC90 (Enterococcus faecium [8]) | MIC90 (Staphylococcus aureus [12]) | MIC90 [13] | MIC90 [14] | MIC90 (Serratia marcescens)

Cc1ccc2c(c1)C(=O)C(=O)N2CCCOC(=O)c1cn(C2CC2)c2cc(N3CCN(CCCN4C(=O)C(=O)c5cc(C)ccc54)CC3)c(F)cc2c1=O
64 µg/mL: MIC90 (Klebsiella pneumoniae [1]) | MIC90 (Enterococcus faecalis [3]) | CC50 at 72 h [5] | MIC90 (Morganella morganii) | MIC90 (Proteus vulgaris) | MIC90 (Klebsiella pneumoniae [11]) | MIC90 (Proteus mirabilis) | MIC90 (Citrobacter freundii) | MIC90 [14] | MIC90 (Staphylococcus aureus [15])
128 µg/mL: MIC90 (Enterococcus faecium [6]) | MIC90 (Pseudomonas aeruginosa) | MIC90 (Klebsiella aerogenes) | MIC90 [10] | MIC90 [13] | MIC90 (Providencia rettgeri)
8 µg/mL: MIC90 (Escherichia coli [2]) | MIC90 (Escherichia coli [16])
32 µg/mL: MIC90 [9] | MIC90 (Enterobacter cloacae)
> 128 µg/mL: MIC90 (Enterococcus faecalis [7]) | MIC90 (Enterococcus faecium [8]) | MIC90 (Staphylococcus aureus [12]) | MIC90 (Serratia marcescens)
50 µg/mL: MIC90 [4]
